In ChEMBL document CHEMBL4196061, “Novel topoisomerase I inhibitors. Syntheses and biological evaluation of phosphorus substituted quinoline derivates with antiproliferative activity” (Eur J Med Chem, 2018) one finds inhibition and IC50 data, which are given here for 10 molecules.

Test [1] concerns the target T1, DNA topoisomerase 1 (Homo sapiens) (UniProt P11387).
T1 sequence (whole entry): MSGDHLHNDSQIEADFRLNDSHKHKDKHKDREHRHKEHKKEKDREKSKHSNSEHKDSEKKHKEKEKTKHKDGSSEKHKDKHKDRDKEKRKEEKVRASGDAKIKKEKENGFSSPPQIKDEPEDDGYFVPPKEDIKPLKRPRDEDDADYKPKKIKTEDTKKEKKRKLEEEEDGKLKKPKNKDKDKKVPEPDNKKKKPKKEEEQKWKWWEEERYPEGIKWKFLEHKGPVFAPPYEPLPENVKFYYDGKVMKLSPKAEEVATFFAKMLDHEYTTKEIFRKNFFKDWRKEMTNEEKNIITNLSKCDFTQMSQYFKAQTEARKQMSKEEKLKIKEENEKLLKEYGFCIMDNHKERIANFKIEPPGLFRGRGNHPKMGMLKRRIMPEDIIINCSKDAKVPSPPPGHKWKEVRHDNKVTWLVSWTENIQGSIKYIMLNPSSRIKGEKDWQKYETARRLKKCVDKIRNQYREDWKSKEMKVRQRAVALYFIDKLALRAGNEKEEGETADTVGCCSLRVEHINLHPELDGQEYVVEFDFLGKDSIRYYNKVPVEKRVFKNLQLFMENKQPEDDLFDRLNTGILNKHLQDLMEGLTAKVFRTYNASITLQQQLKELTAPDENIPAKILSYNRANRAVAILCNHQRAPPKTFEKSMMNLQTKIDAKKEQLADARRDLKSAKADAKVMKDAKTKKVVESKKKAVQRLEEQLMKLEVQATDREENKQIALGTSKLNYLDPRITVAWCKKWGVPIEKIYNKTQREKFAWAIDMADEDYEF
In words: Inhibition of recombinant human topoisomerase 1-mediated DNA relaxation expressed in Saccharomyces cerevisiae TopI null strain RS190 at 40 uM using negatively supercoiled pUC18 as substrate pretreated with enzyme for 15 mins followed by substrate addition measured after 3 mins by agarose gel electrophoresis. The procedure, abridged:
(§1)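 Human TopI was expressed from pHT143 (GAL promoter) in yeast RS190 and affinity-purified. Reactions used 110 ng/µL TopI and 0.5 µg supercoiled pUC18 in 20 µl buffer (20 mM Tris–HCl, 0.1 mM Na2EDTA, 10 mM MgCl2, 50 µg/mL acetylated BSA, 150 mM KCl, pH 7.5). Drug was mixed with enzyme before DNA was added, and reactions were stopped with SDS. Products were resolved on 1% agarose in TBE and stained with gel red.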

The target in test [2] is T1, DNA topoisomerase 1 (Homo sapiens). In words: Inhibition of recombinant human topoisomerase 1-mediated DNA relaxation expressed in Saccharomyces cerevisiae TopI null strain RS190 at 80 uM using negatively supercoiled pUC18 as substrate pretreated with enzyme for 15 mins followed by substrate addition measured after 15 secs by agarose gel electrophoresis. The procedure, abridged: as §1

Test [3] has as its system SK-OV-3. In words: Antiproliferative activity against human SKOV3 cells after 48 hrs by CCK-8 assay. The test is classed as functional, cell-based. The following applies: SK-OV-3, 48 h. The procedure, abridged:
(§2)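 Cells seeded at 2-4 x 10^3 per well and grown overnight in 0.1 mL medium with 10% FBS at 37 °C under 5% CO2. Drugs were added on day 2 and cells incubated 48 h. CCK-8 was then added for 2 h at 37 °C and absorbance read at 450 nm. IC50 values were reported.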

In test [4] the target is T1, DNA topoisomerase 1 (Homo sapiens). As to the kind of experiment: Inhibition of recombinant human topoisomerase 1-mediated DNA relaxation expressed in Saccharomyces cerevisiae TopI null strain RS190 at 80 uM using negatively supercoiled pUC18 as substrate pretreated with enzyme for 15 mins followed by substrate addition measured after 1 min by agarose gel electrophoresis. The procedure, abridged: as §1

The test system of test [5] is A549. In words: Antiproliferative activity against human A549 cells after 48 hrs by CCK-8 assay. It counts as functional, cell-based. The note with it: A549, 48 h. The procedure, abridged: as §2
Test [6] deals with T1, DNA topoisomerase 1 (Homo sapiens). As to the kind of experiment: Inhibition of recombinant human topoisomerase 1-mediated DNA relaxation expressed in Saccharomyces cerevisiae TopI null strain RS190 at 80 uM using negatively supercoiled pUC18 as substrate pretreated with enzyme for 15 mins followed by substrate addition measured after 3 mins by agarose gel electrophoresis. The procedure, abridged: as §1

For test [7], the system named is HEK293. In words: Antiproliferative activity against human HEK293 cells after 48 hrs by CCK-8 assay. The note with it: HEK293, 48 h.
Test [8] relates to MRC5. In words: Antiproliferative activity against human MRC5 cells after 48 hrs by CCK-8 assay. The test is classed as cell-based. The following applies: MRC5, 48 h. The procedure, abridged: as §2
In test [9] the target is T1, DNA topoisomerase 1 (Homo sapiens). As to the kind of experiment: Inhibition of recombinant human topoisomerase 1-mediated DNA relaxation expressed in Saccharomyces cerevisiae TopI null strain RS190 at 60 uM using negatively supercoiled pUC18 as substrate pretreated with enzyme for 15 mins followed by substrate addition measured after 3 mins by agarose gel electrophoresis. The procedure, abridged: as §1

Test [10] shares this target. In words: Inhibition of recombinant human topoisomerase 1-mediated DNA relaxation expressed in Saccharomyces cerevisiae TopI null strain RS190 at 10 uM using negatively supercoiled pUC18 as substrate pretreated with enzyme for 15 mins followed by substrate addition measured after 3 mins by agarose gel electrophoresis. The procedure, abridged: as §1
The target is the same in test [11]. In words: Inhibition of recombinant human topoisomerase 1-mediated DNA relaxation expressed in Saccharomyces cerevisiae TopI null strain RS190 at 20 uM using negatively supercoiled pUC18 as substrate pretreated with enzyme for 15 mins followed by substrate addition measured after 3 mins by agarose gel electrophoresis. The procedure, abridged: as §1

For the molecule `S=P(c1ccccc1)(c1ccccc1)c1cccc2c1N[C@H](c1ccccc1)C[C@@H]2c1ccccc1`, the inhibition in test [1] was found to be 0%; in test [2], 81%; in test [4] it was 81%; in [6], 76%; in test [9] it was 0%; in test [10] it was 0%. Moreover, the inhibition in test [11] stood at 0%. Moreover, the 50% inhibitory concentration (IC50) is above 50 µM in [3], 0.16 µM in test [5], above 50 µM in [7] and above 50 µM in test [8].

For `Cc1ccc([C@H]2C[C@@H](c3ccccc3)Nc3c2cccc3P(c2ccccc2)c2ccccc2)cc1`, the inhibition is 17% in [1]; 80% in test [2]; 79% in test [4]; 76% in test [6]; 22% in test [9]; 0% in test [10]. Moreover, the inhibition in test [11] stood at 16%. Also, the IC50 in [3] was above 50 µM; in [5], 0.11 µM; in [7], above 50 µM; in test [8] it was above 50 µM.

Regarding `Fc1ccc([C@H]2C[C@@H](c3ccc(F)cc3)Nc3c2cccc3P(=S)(c2ccccc2)c2ccccc2)cc1`, the inhibition in [1] amounted to 17%; in test [2], 85%; in [4], 84%; in [6] it was 75%; in test [9] it was 19%; in test [10] it was 17%. Besides, in [11], the inhibition was determined as 17%. For the same molecule, the 50% inhibitory concentration (IC50) in test [3] was above 50 µM; in test [5], 0.03 µM; in [7] it was above 50 µM; in test [8], above 50 µM.

Turning to `c1ccc([C@H]2C[C@@H](c3ccccc3)Nc3c2cccc3P(c2ccccc2)c2ccccc2)cc1`, the inhibition was 0% in test [1]; 85% in test [2]; 85% in test [4]; 85% in [6]; 0% in [9]; 0% in test [10]. For the same molecule, in test [11], the inhibition stood at 0%. Moreover, the half-maximal inhibitory concentration (IC50) was above 50 µM in [3], 0.6 µM in [5], above 50 µM in test [7] and above 50 µM in test [8].

With `Cc1ccc([C@H]2C[C@@H](c3ccc(F)cc3)Nc3c2cccc3P(c2ccccc2)c2ccccc2)cc1`, the inhibition in test [1] stood at 52%; in test [2] it was 96%; in [4], 92%; in test [6], 92%; in test [9] it was 53%; in test [10], 20%. In addition, the inhibition in [11] was found to be 28%. In addition, the IC50 is above 50 µM in test [3], 0.25 µM in test [5], above 50 µM in test [7] and above 50 µM in test [8].

In the case of `S=P(c1ccccc1)(c1ccccc1)c1cccc2c1N[C@H](c1ccc3ccccc3c1)C[C@@H]2c1ccccc1`, the inhibition stood at 19% in test [1]; 76% in test [2]; 76% in test [4]; 76% in test [6]; 28% in [9]; 15% in [10]. Moreover, in test [11], the inhibition was found to be 16%. In addition, the IC50 in [3] is above 50 µM; in test [5], 0.27 µM; in [7], above 50 µM; in [8], above 50 µM.

Consider `Fc1ccc([C@H]2C[C@@H](c3ccc(F)cc3)Nc3c2cccc3P(c2ccccc2)c2ccccc2)cc1`, for which the inhibition in test [1] came out at 0%; in test [2] it was 78%; in test [4], 75%; in test [6] it was 75%; in [9], 20%; in [10], 0%. Moreover, the inhibition in test [11] stood at 0%. Also, the IC50 in [3] was above 50 µM; in test [5], 0.08 µM; in test [7], above 50 µM; in test [8] it was above 50 µM.

Take `O=P(c1ccccc1)(c1ccccc1)c1cccc2c1N[C@H](c1ccccn1)C[C@@H]2c1ccccc1`: the inhibition in test [1] stood at 24%; in test [2], 92%; in test [4], 85%; in test [6] it was 76%; in test [9], 34%; in test [10], 19%. The inhibition in test [11] came to 19%. For the same molecule, the IC50 is 19.1 µM in [3], 3.8 µM in [5], 14.8 µM in test [7] and above 50 µM in [8].

`FC(F)(F)c1ccc(-c2cc(-c3ccccc3)c3cccc(P(=S)(c4ccccc4)c4ccccc4)c3n2)cc1`: the inhibition in test [1] was 18%; in test [2], 81%; in [4], 81%; in test [6], 81%; in test [9], 24%; in test [10] it was 8%. The inhibition in test [11] turned out to be 10%. Moreover, the 50% inhibitory concentration (IC50) in test [3], in [5], in [7] and in [8] was above 50 µM in each case.

On to `O=P(c1ccccc1)(c1ccccc1)c1cccc2c1N[C@H](c1ccccc1)C[C@@H]2c1ccccc1`, for which the inhibition turned out to be 52% in [2], 50% in [4] and 21% in test [6]. In addition, the IC50 in test [3] is above 50 µM; in test [5], 1.72 µM; in [7] it was above 50 µM; in test [8] it was above 50 µM.
